Results collected from several papers.
Lines come from different studies, so protocols differ.
CSF1R Y969C: Macrophage colony-stimulating factor 1 receptor (CSF1R, Homo sapiens, UniProt P07333, Y969C)
CSF1R autoinhibited: Macrophage colony-stimulating factor 1 receptor, autoinhibited (CSF1R, Homo sapiens, UniProt P07333)
CSF1R: Macrophage colony-stimulating factor 1 receptor (CSF1R, Homo sapiens, UniProt P07333)

Structure (SMILES)	target	observed	action	method	concentration	quantity	value
Cc1cc(NC(=O)c2cccc3cc(-c4cccc5[nH]nc(N)c45)ccc23)ccc1F	CSF1R Y969C	enzyme activity	inhibitor		0.1 µM	activity vs control	30%
C[C@@H]1CN(c2cc(-c3nn(C)c4ccc(OC5(C)CC5)cc34)ncn2)C[C@H](C)O1	CSF1R autoinhibited	cell-free assay		competition with immobilised ligand	1 µM	remaining binding	55%
Cc1ccc(NC(=O)c2ccc(C)c(C(F)(F)F)c2)cc1C#Cc1nn(C2CCC(O)CC2)c2ncnc(N)c12 (stereo not shown)	CSF1R	cell-free assay			10 µM	remaining signal	4%
Cc1sc(C(=O)NC2COC2)cc1-n1cc(NC(=O)Nc2c(F)cccc2Cl)cn1	CSF1R	enzyme activity	inhibitor		10 µM	remaining activity	103%
COc1cc2ncnc(Nc3ccc(Oc4ccccc4)c(C)c3C)c2cc1OC	CSF1R	enzyme activity	inhibitor		1 µM	inhibition	8%
C[C@@H]1CCN(c2nccc(-c3cnn4ncccc34)n2)C1	CSF1R autoinhibited	binding			1 µM	remaining binding	78%
CN(C)C1CCN(CC#Cc2nn(C3CCCC3)c3nc(NCc4ccccc4)ncc23)C1 (stereo not shown)	CSF1R	enzyme activity	inhibitor	FRET	10 µM	inhibition	107%
CN(C(=O)c1ccccc1)c1cc(N(C)c2ccc3c(c2)CCc2ccc(C(=O)NCCN4CCOCC4)cc2C3=O)ccc1F	CSF1R	cell-free assay		competition with immobilised ligand	1 µM	remaining binding	98%
CCCS(=O)(=O)Nc1ccc(F)c(C(=O)c2c[nH]c3ncc(-c4ccc(Cl)cc4)cc23)c1F	CSF1R	enzyme activity	inhibitor		1 µM	inhibition	< 20%
CNC(=O)c1cc2c(Oc3ccc(NC(=O)C4(C(=O)Nc5ccc(F)cc5)CC4)cc3)ccnc2cc1OC	CSF1R Y969C	enzyme activity	inhibitor	radiometric	1 µM	inhibition	77%
CC(C)(C)c1nc2c(s1)c1nc(N)ncc1c1ccc(NS(=O)(=O)c3c(F)cccc3F)c(F)c12	CSF1R	enzyme activity	inhibitor	radiometric	1 µM	remaining activity	109%
O=Nc1c(-c2c(O)[nH]c3ccccc23)[nH]c2ccccc12	CSF1R	cell-free assay			0.5 µM	remaining signal	83.2%
N[C@@H]1CCN(c2nccc(-c3cnn4ncccc34)n2)C1	CSF1R	binding			1 µM	remaining binding	100%
Oc1cccc(-c2nc(N3CCOCC3)c3oc4ncccc4c3n2)c1	CSF1R	cell-free assay			0.5 µM	remaining signal	108%
Nc1ncnc2occ(-c3ccc(NC(=O)Nc4cc(C(F)(F)F)ccc4F)cc3)c12	CSF1R	cell-free assay			20 µM	remaining signal	0%
COc1cccc(CNC(=O)c2nc3scc(COCc4ccc(C(=O)O)cc4)c3c(=O)[nH]2)c1	CSF1R autoinhibited	cell-free assay		competition with immobilised ligand	1 µM	remaining binding	100%
CC(C)(O)[C@H]1CC[C@H](Nc2ccc3ncc(-c4cccc(C(F)(F)F)c4)n3n2)CC1	CSF1R	enzyme activity	inhibitor		1 µM	remaining activity	89.7%

Structure (SMILES)	target	observed	action	method	concentration	quantity	value
O=C(CSc1nc2nccnc2c(=O)n1CCc1ccccc1)Nc1nccs1	CSF1R	enzyme activity	inhibitor		10 µM	inhibition	13%
CC(=O)C1=C(C)N(c2cccc(C(F)(F)F)c2)C(=O)N[C@@H]1c1ccc(C#N)nc1	CSF1R	cell-free assay		competition with immobilised ligand	1 µM	remaining binding	99.4%
C=CC(=O)Nc1cc(Nc2nccc(Nc3cc(Cl)c(F)cc3C(C)(C)O)n2)c(OC)cc1N1CC[C@@H](N(C)C)C1	CSF1R	enzyme activity	inhibitor		1 µM	inhibition	13%
CCN(CC)CCNC(=O)c1c(C)[nH]c(/C=C2\C(=O)Nc3ccc(F)cc32)c1C	CSF1R	cell-free assay			0.3 µM	inhibition	98%
Cc1cnc(NC2CCOCC2)nc1-n1cnc(C(=O)NC(CN)c2cc(F)cc(Cl)c2)c1 (stereo not shown)	CSF1R Y969C	enzyme activity	inhibitor	radiometric	1 µM	remaining activity	101%
CN(c1nccc(-c2cnn3ncccc23)n1)C1CC1	CSF1R	binding			1 µM	remaining binding	88%
COc1cc(Cl)c(C(=O)N[C@@H](CN[C@H]2CC[C@@H](N)CC2)Cc2ccc(C#N)cc2)cc1-c1ccc(CN[C@H](C)c2ccc(C)cc2)o1	CSF1R	enzyme activity	inhibitor		1 µM	remaining activity	111%
Cc1c(NC(=O)c2cc(C(N)=O)nc3cc(F)ccc23)c(C(F)(F)F)nn1Cc1ccc(C#N)cc1	CSF1R	cell-free assay		competition with immobilised ligand	1 µM	remaining binding	83%
CN(C)c1nccc(-c2cnn3ncccc23)n1	CSF1R autoinhibited	binding			1 µM	remaining binding	100%
FC(F)(F)c1ccc2c(c1)nc(-c1cccnc1)n2C1CC1	CSF1R autoinhibited	cell-free assay		competition with immobilised ligand	1 µM	remaining binding	89%
O=S(=O)(c1cccc2cnccc12)N1CCCNCC1	CSF1R	cell-free assay			0.5 µM	remaining signal	97.9%
COc1ccc2cc(OCC3(C(=O)O)CN(C(=O)c4ccc(F)cc4)C3)ccc2c1	CSF1R	cell-free assay		competition with immobilised ligand	1 µM	remaining binding	100%
CCCOc1ccc(OC)c(F)c1C(=O)c1ccc(C(=O)N[C@@H]2CNC[C@H]2NC(=O)c2ccc3[nH]ncc3c2)cc1	CSF1R	enzyme activity	inhibitor		10 µM	remaining activity	27%
Cc1ccc(NC(=O)c2ccc(CN3CCN(C)CC3)cc2)cc1Nc1nccc(-c2cncc(-c3oncc3C)c2)n1	CSF1R	enzyme activity	inhibitor		0.5 µM	remaining activity	≤ 50%
Nc1cnc(N2CCc3cc(S(=O)(=O)Nc4c(F)cc(Cl)cc4F)cc(N4CCCC4=O)c32)nc1	CSF1R autoinhibited	cell-free assay		competition with immobilised ligand	1 µM	remaining binding	100%
COc1cc2ncnc(Nc3ccc(F)c(Cl)c3)c2cc1OCCCN1CCOCC1	CSF1R	cell-free assay			0.5 µM	remaining signal	110%
c1cnn2ncc(-c3ccnc(N4CCC45COC5)n3)c2c1	CSF1R	binding			1 µM	remaining binding	100%
